Assays:
ACHN = test: Growth inhibition of human ACHN cells after 48 hrs by sulforhodamine B assay; format: functional
How it was run: (§1)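 NCI screen panel. Five 10-fold concentrations from 10^-4 to 10^-8 M. Exposure for the last 48 h of a 72 h incubation. Growth estimated by sulforhodamine B protein assay. GI50 is the concentration giving 50% growth inhibition. Where that level was not reached or was exceeded, the value is given as above or below the highest or lowest concentration tested.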

SK-OV-3 = test: Growth inhibition of human SKOV3 cells after 48 hrs by sulforhodamine B assay; format: functional; conditions: SK-OV-3, 48 h; how it was run: as §1
HOP-92 = test: Growth inhibition of human HOP92 cells after 48 hrs by sulforhodamine B assay; format: functional; conditions: HOP-92, 48 h; how it was run: as §1
U-251 = test: Growth inhibition of human U251 cells after 48 hrs by sulforhodamine B assay; format: functional; conditions: U-251, 48 h
How it was run: (§2)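 NCI in vitro panel screen. Compounds tested at five 10-fold dilutions, 10^-4 to 10^-8 M. Cells in 96-well plates were exposed for the last 48 h of a 72 h incubation. Viability/growth was read by sulforhodamine B protein assay. GI50 is the concentration giving 50% growth inhibition. Values beyond the tested range are reported as greater or less than the maximum or minimum concentration.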

COLO 205 = test: Growth inhibition of human COLO205 cells after 48 hrs by sulforhodamine B assay; format: functional; conditions: COLO 205, 48 h; how it was run: as §1
UACC-62 = test: Growth inhibition of human UACC62 cells after 48 hrs by sulforhodamine B assay; format: functional; conditions: UACC-62, 48 h; how it was run: as §2
SF-295 = test: Growth inhibition of human SF295 cells after 48 hrs by sulforhodamine B assay; format: functional; conditions: SF-295, 48 h; how it was run: as §1
[1] = Growth inhibition of human […] cells after 48 hrs by sulforhodamine B assay; format: functional; how it was run: as §1
NCI-H322M = test: Growth inhibition of human NCI-H322M cells after 48 hrs by sulforhodamine B assay; format: functional; how it was run: as §1
Malme-3M = test: Growth inhibition of human MALME-3M cells after 48 hrs by sulforhodamine B assay; format: functional; how it was run: as §1
TK-10 = test: Growth inhibition of human TK10 cells after 48 hrs by sulforhodamine B assay; format: functional; conditions: TK-10, 48 h; how it was run: as §2
OVCAR-8 = test: Growth inhibition of human OVCAR8 cells after 48 hrs by sulforhodamine B assay; format: functional; conditions: OVCAR-8, 48 h; how it was run: as §1
SK-MEL-28 = test: Growth inhibition of human SK-MEL-28 cells after 48 hrs by sulforhodamine B assay; format: functional; conditions: SK-MEL-28, 48 h; how it was run: as §1
MOLT-4 = test: Growth inhibition of human MOLT4 cells after 48 hrs by sulforhodamine B assay; format: functional; conditions: MOLT-4, 48 h; how it was run: as §1
LOX IMVI = test: Growth inhibition of human LOXIMVI cells after 48 hrs by sulforhodamine B assay; format: functional; how it was run: as §1
SK-MEL-5 = test: Growth inhibition of human SK-MEL-5 cells after 48 hrs by sulforhodamine B assay; format: functional; conditions: SK-MEL-5, 48 h; how it was run: as §1
PC-3 = test: Growth inhibition of human PC3 cells after 48 hrs by sulforhodamine B assay; format: functional; conditions: PC-3, 48 h; how it was run: as §1
SK-MEL-2 = test: Growth inhibition of human SK-MEL-2 cells after 48 hrs by sulforhodamine B assay; format: functional; conditions: SK-MEL-2, 48 h; how it was run: as §1
KM12 = test: Growth inhibition of human KM12 cells after 48 hrs by sulforhodamine B assay; format: functional; conditions: KM12, 48 h; how it was run: as §1
SNB-19 = test: Growth inhibition of human SNB19 cells after 48 hrs by sulforhodamine B assay; format: functional; conditions: SNB-19, 48 h; how it was run: as §2
HOP-62 = test: Growth inhibition of human HOP62 cells after 48 hrs by sulforhodamine B assay; format: functional; conditions: HOP-62, 48 h; how it was run: as §1
HCT-15 = test: Growth inhibition of human HCT15 cells after 48 hrs by sulforhodamine B assay; format: functional; conditions: HCT-15, 48 h; how it was run: as §1
HL-60(TB) = test: Growth inhibition of human HL-60(TB) cells after 48 hrs by sulforhodamine B assay; format: functional; conditions: HL-60, 48 h
How it was run: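 NCI 60-cell-line screen protocol: cells exposed to compound at five 10-fold dilutions from 10^-4 to 10^-8 M for the last 48 h of a 72 h incubation. Sulforhodamine B protein assay estimated viability/growth. GI50 (50% growth inhibition) derived; where not reached or exceeded, reported as greater or less than the highest or lowest concentration tested.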

EKVX = test: Growth inhibition of human EKVX cells after 48 hrs by sulforhodamine B assay; format: functional; how it was run: as §1
SW-620 = test: Growth inhibition of human SW620 cells after 48 hrs by sulforhodamine B assay; format: functional; conditions: SW-620, 48 h; how it was run: as §2
MT4 = test: Antiproliferative activity against human MT4 cells assessed as reduction of growth by MTT assay; format: functional, cell-based
How it was run: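 MT-4 lymphoblastoid T cells (ATCC) in RPMI 1640 with 10% FCS, penicillin/streptomycin, checked for mycoplasma. 1 × 10⁴ mock-infected cells per well with serial dilutions from a 100 mM DMSO stock. Incubated 4 days at 37 °C, viable cells counted by MTT. IC50 versus untreated controls by linear regression. Mean of three separate experiments.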

OVCAR-4 = test: Growth inhibition of human OVCAR4 cells after 48 hrs by sulforhodamine B assay; format: functional; conditions: OVCAR-4, 48 h; how it was run: as §1
MCF7 = test: Growth inhibition of human MCF7 cells after 48 hrs by sulforhodamine B assay; format: functional; conditions: MCF7, 48 h; how it was run: as §1
SN12C = test: Growth inhibition of human SN12C cells after 48 hrs by sulforhodamine B assay; format: functional; how it was run: as §2
CAKI-1 = test: Growth inhibition of human Caki1 cells after 48 hrs by sulforhodamine B assay; format: functional; conditions: CAKI-1, 48 h; how it was run: as §1
MDA-MB-435 = test: Growth inhibition of human MDA-MB-435 cells after 48 hrs by sulforhodamine B assay; format: functional; conditions: MDA-MB-435, 48 h; how it was run: as §1
K562 = test: Growth inhibition of human K562 cells after 48 hrs by sulforhodamine B assay; format: functional; conditions: K562, 48 h; how it was run: as §1
IGROV-1 = test: Growth inhibition of human IGROV1 cells after 48 hrs by sulforhodamine B assay; format: functional; conditions: IGROV-1, 48 h; how it was run: as §1
CCRF-CEM = test: Growth inhibition of human CCRF-CEM cells after 48 hrs by sulforhodamine B assay; format: functional; how it was run: as §1
786-0 = test: Growth inhibition of human 786-0 cells after 48 hrs by sulforhodamine B assay; format: functional; conditions: 786-0, 48 h; how it was run: as §1
SR = test: Growth inhibition of human SR cells after 48 hrs by sulforhodamine B assay; format: functional; how it was run: as §2
OVCAR-3 = test: Growth inhibition of human OVCAR-3 cells after 48 hrs by sulforhodamine B assay; format: functional; conditions: OVCAR-3, 48 h; how it was run: as §1
UACC-257 = test: Growth inhibition of human UACC257 cells after 48 hrs by sulforhodamine B assay; format: functional; conditions: UACC-257, 48 h; how it was run: as §2
NCI-H460 = test: Growth inhibition of human NCI-H460 cells after 48 hrs by sulforhodamine B assay; format: functional; conditions: NCI-H460, 48 h; how it was run: as §1
MDA-MB-231 = test: Growth inhibition of human MDA-MB-231 cells after 48 hrs by sulforhodamine B assay; format: functional; conditions: MDA-MB-231, 48 h; how it was run: as §1
DU-145 = test: Growth inhibition of human DU145 cells after 48 hrs by sulforhodamine B assay; format: functional; conditions: DU-145, 48 h; how it was run: as §1
HT-29 = test: Growth inhibition of human HT-29 cells after 48 hrs by sulforhodamine B assay; format: functional; conditions: HT-29, 48 h; how it was run: as §1
SF-268 = test: Growth inhibition of human SF268 cells after 48 hrs by sulforhodamine B assay; format: functional; conditions: SF-268, 48 h; how it was run: as §1
NCI-H23 = test: Growth inhibition of human NCI-H23 cells after 48 hrs by sulforhodamine B assay; format: functional; conditions: NCI-H23, 48 h; how it was run: as §1
NCI-H522 = test: Growth inhibition of human NCI-H522 cells after 48 hrs by sulforhodamine B assay; format: functional; conditions: NCI-H522, 48 h; how it was run: as §1
BT-549 = test: Growth inhibition of human BT549 cells after 48 hrs by sulforhodamine B assay; format: functional; conditions: BT-549, 48 h; how it was run: as §1
M14 = test: Growth inhibition of human M14 cells after 48 hrs by sulforhodamine B assay; format: functional; conditions: M14, 48 h; how it was run: as §1
UO-31 = test: Growth inhibition of human UO31 cells after 48 hrs by sulforhodamine B assay; format: functional; conditions: UO-31, 48 h; how it was run: as §2
A549 = test: Growth inhibition of human A549 cells after 48 hrs by sulforhodamine B assay; format: functional; conditions: A549, 48 h; how it was run: as §1
RXF 393 = test: Growth inhibition of human RXF393 cells after 48 hrs by sulforhodamine B assay; format: functional; conditions: RXF 393, 48 h; how it was run: as §1
NCI/ADR-RES = test: Growth inhibition of human NCI/ADR-RES cells after 48 hrs by sulforhodamine B assay; format: functional; how it was run: as §1
HCT-116 = test: Growth inhibition of human HCT116 cells after 48 hrs by sulforhodamine B assay; format: functional; conditions: HCT-116, 48 h; how it was run: as §1

SMILES: N#C/C(=C\N1CCN(C(=O)c2ccco2)C1=S)C(=O)Nc1ccc(Cl)cc1
- GI50 (ACHN): 15.3 µM
- GI50 (SK-OV-3): 41.2 µM
- GI50 (HOP-92): 21.5 µM
- GI50 (U-251): 17.3 µM
- GI50 (COLO 205): 25.6 µM
- GI50 (UACC-62): 16.9 µM
- GI50 (SF-295): 20.2 µM
- GI50 [1]: 10.5 µM
- GI50 (NCI-H322M): 28.6 µM
- GI50 (Malme-3M): 21.4 µM
- GI50 (TK-10): 19.4 µM
- GI50 (OVCAR-8): 20.6 µM
- GI50 (SK-MEL-28): 18.7 µM
- GI50 (MOLT-4): 17.7 µM
- GI50 (LOX IMVI): 16.7 µM
- GI50 (SK-MEL-5): 11.2 µM
- GI50 (PC-3): 18.9 µM
- GI50 (SK-MEL-2): 16.7 µM
- GI50 (KM12): 16.3 µM
- GI50 (SNB-19): 27.6 µM
- GI50 (HOP-62): 25.7 µM
- GI50 (HCT-15): 21.3 µM
- GI50 (HL-60(TB)): 10.5 µM
- GI50 (EKVX): 0.01 µM
- GI50 (SW-620): 17.3 µM
- IC50 (MT4): 6.5 µM
- GI50 (OVCAR-4): 25.2 µM
- GI50 (MCF7): 21 µM
- GI50 (SN12C): 11.8 µM
- GI50 (CAKI-1): 13.2 µM
- GI50 (MDA-MB-435): 15.2 µM
- GI50 (K562): 16.1 µM
- GI50 (IGROV-1): 25.3 µM
- GI50 (CCRF-CEM): 22.5 µM
- GI50 (786-0): 17.4 µM
- GI50 (SR): 1.6 µM
- GI50 (OVCAR-3): 15.5 µM
- GI50 (UACC-257): 16.5 µM
- GI50 (NCI-H460): 19.9 µM
- GI50 (MDA-MB-231): 18.4 µM
- GI50 (DU-145): 15.9 µM
- GI50 (HT-29): 21.4 µM
- GI50 (SF-268): 17.8 µM
- GI50 (NCI-H23): 12.3 µM
- GI50 (NCI-H522): 16.7 µM
- GI50 (BT-549): 8.6 µM
- GI50 (M14): 14.2 µM
- GI50 (UO-31): 12 µM
- GI50 (A549): 25.8 µM
- GI50 (RXF 393): 13.1 µM
- GI50 (NCI/ADR-RES): 28.1 µM
- GI50 (HCT-116): 15.2 µM

— ChEMBL document CHEMBL1138555, “N-acylated and N,N'-diacylated imidazolidine-2-thione derivatives and N,N'-diacylated tetrahydropyrimidine-2(1H)-thione analogues: synthesis and antiproliferative activity” (Eur J Med Chem, 2009)
